Assay outcomes from PubChem BioAssay.
WNV protease inh = WNV NS2B-NS3 proteinase inhibition; P06935; WNV NS2B-NS3 protease, fluorogenic substrate Ex360/Em465; active compounds read low; z-score (test concentration not listed); hit rate 0.18% among 65,000; AID 577; in the data active = z-score below about -3
M1 agonist = agonists of M1 muscarinic receptor | CHO-M1 cells, Fluo-4 calcium fluorescence, agonist mode; active compounds read high | B-score at 10 µM | hit rate 3% among 64,000 | AID 626;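 active = fluorescence rise, raw or as B-score row- and column-corrected plate score, outside the 99.7% band of its plate's samples, either direction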
M1 antagonist = antagonists of rat M1 muscarinic receptor. P08482. AID 628. B-score at 10 µM. hit rate 3.4% among 64,000. CHO-M1 cells, Fluo-4 calcium, ACh EC80 antagonist mode; active compounds read low;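 active = calcium fluorescence response, raw or row-and-column corrected B-score, differing from the plate sample mean either way at a set confidence level, mostly lower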
Target sequence (P08482 whole entry, looked up): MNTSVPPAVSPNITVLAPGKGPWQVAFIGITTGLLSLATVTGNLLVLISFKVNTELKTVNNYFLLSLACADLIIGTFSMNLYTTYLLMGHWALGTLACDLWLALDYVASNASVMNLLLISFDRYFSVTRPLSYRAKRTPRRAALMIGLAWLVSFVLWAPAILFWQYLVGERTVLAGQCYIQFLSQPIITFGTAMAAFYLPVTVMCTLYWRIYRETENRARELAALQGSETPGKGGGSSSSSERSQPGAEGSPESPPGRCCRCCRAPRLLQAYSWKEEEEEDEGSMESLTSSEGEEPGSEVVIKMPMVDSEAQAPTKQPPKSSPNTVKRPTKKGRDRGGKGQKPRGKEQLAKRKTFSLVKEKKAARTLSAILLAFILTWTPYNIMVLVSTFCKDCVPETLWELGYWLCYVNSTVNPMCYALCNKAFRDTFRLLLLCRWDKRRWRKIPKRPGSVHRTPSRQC
AP ELISA ortho = orthogonal test for alternative complement pathway inhibitors; AID 1235; inhibition, % at 5 µM; hit rate 0.08% among 62,000; Human serum alternative complement pathway, LPS-coated ELISA, C3 deposition; tested in compound mixtures;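 active = inhibition above 30% in each of the two pooled mixtures holding the compound, so the lower value exceeds 30%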;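 also: 0% = serum in Mg-EGTA without compound and 100% = EDTA serum blank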
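Test system – human serum alternative complement pathway, C3 deposition on LPS-coated wells · Buffer or medium – diluted human serum in Mg2+-EGTA GVB++ · Compound dosing – 5 µM each compound, pools of ten, 50 µM per pool · Schedule – 1 h serum-compound exposure at 37 °C · Measured by – Anti-C3 ELISA, OD 450 nm · Read-out basis – percent inhibition of C3 deposition onto LPS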
tolC growth inh = growth inhibitors of E. coli BW25113 tolC mutant. OD615. growth inhibition, % at 10 µM (by protocol). hit rate 2.2% among 65,000. AID 573;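 active = growth inhibition at or above a cutoff equal to the mean over every tested compound plus 3 SD, cut at about 60% in these data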;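 also: growth measured after 20 h incubation at 37 °C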
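System: E. coli ΔtolC::kan strain BW25113; Buffer or medium: LB broth supplemented with 50 µg/mL kanamycin; Compound: 10 µM final, single dose; Incubation: bacterial growth with compound for 20 h at 37 °C; Signal: A615 absorbance measurement; Evaluation: growth inhibition in percent.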
Ecoli WT expand = blocks growth of wild type E. coli BW25113. OD600 absorbance. growth inhibition, % at 100 µM. hit rate 0.15% among 98,000. AID 710;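 active = growth inhibition above about 50% at one test dose, limit read from the data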;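 also: growth measured after 20 h incubation at 37 °C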
M1 agonist conf = rat M1 muscarinic agonism, confirmation; shares compounds with M1 agonist; CHO-M1 cells, Fluo-4 calcium fluorescence, agonist mode; actives lie on both sides; fluorescence change (max-min) at 10 µM; hit rate 19% among 1,700; AID 1488;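 active = fluorescence change differs from the solvent-only DMSO control mean at a set confidence level in both duplicate runs; inconclusive = differs from solvent-only control mean in just one of two runs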;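 also: an EC20 dose of acetylcholine follows compound addition during the same imaging run; raw fluorescence intensity difference in instrument units with no normalization to controls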
M4 agonist ctr = rat M4 muscarinic agonism, M1 counter-screen; shares compounds with M1 agonist; CHO M4/Gqi5 cells, Fluo-4 calcium fluorescence, agonist mode; actives lie on both sides; fluorescence change (max-min) at 10 µM; hit rate 9% among 1,700; AID 1741;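 active = fluorescence change differing from the plate's solvent-only control wells at 99.7% confidence in both duplicates, whether higher or lower; inconclusive = differs from solvent controls in only one of two duplicates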
* marks the source's active call; other numbers are inactive results; ? = inconclusive; nt = not tested or not shown. A selection: hits, their analogues and other compounds. The true share with any hit is near 5.2%.

SMILES | WNV protease inh | M1 agonist | M1 antagonist | AP ELISA ortho | tolC growth inh | Ecoli WT expand | M1 agonist conf | M4 agonist ctr
COCC(=O)NC(c1ccccc1)c1ccccc1 | 0.24 | 13* | -0.34 | 0 | 11 | 1 | -11 | -37
c1ccc2c(c1)nc(N1CCOCC1)c1nnnn12 | 0.87 | 6.4* | 0.33 | 16 | -17 | 2 | 33 | 20
Cc1cc2c(N3CCCCC3C)ncnc2s1 (stereo not given) | 2.1 | 3.5* | -0.93 | 4 | 2 | 7 | -7.6 | -34
CCOC(=O)C1=C(O)CSC1=Nc1ccc(Cl)cc1 | -0.39 | 3.8* | 1.3 | 12 | -13 | 3 | ? | ?
CCNC(=O)NC(=O)CSc1nc2ccccc2n1CCOC | nt | nt | nt | nt | nt | -5 | nt | nt
O=C(CCCSc1nnnn1-c1cccc2ccccc12)c1ccc(F)cc1 | nt | nt | nt | nt | nt | -13 | nt | nt
O=C(COC(=O)c1c2c(nc3ccccc13)CCCC2)Nc1ccc2c(c1)OCO2 | -1.4 | 13* | -2* | nt | 47 | -8 | ? | -16
CC(CN1CCOCC1)OC(=O)c1ccc(Br)cc1 (stereo not given) | 0.95 | 34* | -0.59 | 10 | 2 | 20 | ? | -35
Cc1c(C(=O)NCCC2=CCCCC2)oc2ccc(S(=O)(=O)N3CCC4(CC3)OCCO4)cc12 | -0.33 | 9* | -1.4 | 12 | 22 | -12 | -17 | ?
Cc1ccc(Cn2nnc(C(=O)Nc3cccc(C)c3C)c2N)cc1 | -1 | 7.5* | 0.014 | 23 | 1 | -10 | 4.2 | -62
COc1ccc(-c2cc(=O)oc3c(C)c(O)c(CN(C)C)cc23)cc1 | 0.14 | 6.4* | -0.021 | 3 | 10 | 4 | -0.86 | -3.3
c1ccc2[nH]c(-c3ccnc4ccccc34)nc2c1 | -0.62 | 2.4* | -0.99 | 12 | 5 | 0 | -11 | -34
O=C(Nc1ncnc2c1ncn2C1OC(COC(=O)c2ccccc2)C(F)C1O)c1ccccc1 (stereo not given) | -0.4 | 2.6* | -1.1 | 22 | 5 | -1 | -11 | -12
COC(=O)c1c(C)[nH]c(C(=O)C(C)Sc2nnc(-c3cc(OC)c(OC)c(OC)c3)o2)c1C (stereo not given) | 0.39 | -0.39 | -0.74 | 3 | 39 | -3 | nt | nt
Cc1ccc2cc3cc(C(=O)N(C)C4CCCCC4)oc3nc2c1 | 0.45 | 3.1 | -0.14 | 8 | 16 | nt | nt | nt
CCOc1ccc(C2C=C(c3ccccc3)Nc3ncnn32)cc1 (stereo not given) | 1.3 | 25* | -2.3 | nt | -1 | -3 | 202* | 150
COc1c(F)c(F)c(C(=O)Nc2ccc(N3CCN(C(C)=O)CC3)c(Cl)c2)c(F)c1F | nt | nt | nt | nt | nt | -5 | nt | nt
COc1ccc(C2C=C(c3ccccc3)Nc3nnnn32)cc1 (stereo not given) | 1.6 | -0.87 | 0.018 | 10 | -14 | -5 | nt | nt
Cc1cc(C)cc(OCC(=O)Nc2cccc(-c3nnc(-c4ccco4)o3)c2)c1 | 0.38 | 4.5* | -0.73 | -3 | 1 | -10 | -30* | -55
CCOC(=O)C1CCN(S(=O)(=O)c2cccc(-c3cn4cccc(C)c4n3)c2)CC1 | -0.79 | 2.3* | -3* | 2 | 8 | 2 | -12 | -35
CC(C)CC(C(=O)Nc1oc(-c2ccco2)c(-c2ccco2)c1C#N)N1C(=O)c2ccccc2C1=O (stereo not given) | -2 | 13* | -1.9* | 1 | 17 | -3 | -5.6 | -33
CC1CCN(C(=O)CCNC(=O)Cn2cnc3sc4c(c3c2=O)CCCC4)CC1 | nt | nt | nt | nt | nt | 3 | nt | nt
O=C(OCc1nc2ccccc2s1)C1CCN(C2=NS(=O)(=O)c3ccccc32)CC1 | -0.04 | 4.6* | -0.11 | 1 | -2 | -5 | ? | -75
COc1ccc(OC)c(S(=O)(=O)N2CCC(C(=O)Nc3ccc(C)c(C)c3)CC2)c1 | 1.1 | 15* | -0.97 | 15 | 34 | -11 | -8 | ?
O=C(NCC1CCCO1)C1c2ccccc2C(=O)N1Cc1ccc2c(c1)OCO2 (stereo not given) | 1 | 0.28 | -0.041 | 1 | -22 | 6 | nt | nt
SMILES | WNV protease inh | M1 agonist | M1 antagonist | AP ELISA ortho | tolC growth inh | Ecoli WT expand | M1 agonist conf | M4 agonist ctr
CCCCC(c1nnnn1CCOC)N1CCN(c2cccc(OC)c2)CC1 (stereo not given) | 0.39 | -0.088 | 0.45 | 11 | -7 | 5 | nt | nt
CCOC(=O)/C(C#N)=C1\Nc2ccccc2N=C1N(CC(C)C)CC(C)C | 0.18 | 8.1* | -0.61 | -19 | 11 | -15 | ? | -27
C=CCn1c(=O)/c(=C/c2ccc(Cl)cc2)s/c1=C(/C#N)c1nnc2n1CCCCC2 | -0.33 | 4.3* | -0.29 | 11 | 13 | -7 | ? | ?
c1ccc2c(CCNc3ncnc4nc[nH]c34)c[nH]c2c1 | -1 | 3.9* | -0.17 | -1 | -7 | 6 | -9.3 | -20
CC(C)OC(=O)c1cn(-c2ccccc2)nc1-c1ccco1 | 0.77 | 4.4* | -1.1 | 12 | 11 | 2 | -16 | -40
COc1cc(/C=C/c2cc(OC(C)=O)c3ccccc3n2)c(OC(C)=O)c([N+](=O)[O-])c1 | nt | nt | nt | nt | nt | -8 | nt | nt
CCCn1c(=O)c(C(=O)Nc2ccccc2C(=O)OCC)c(O)c2ccccc21 | -0.26 | -0.31 | 0.12 | -6 | 0 | -17 | nt | nt
Cc1ccc2nc3ccc(N4CCCCCCC4)nn3c(=O)c2c1 | nt | nt | nt | nt | nt | -7 | nt | nt
COc1cc2c(cc1OC)C(=O)CC(C)S2 (stereo not given) | nt | nt | nt | nt | nt | 2 | nt | nt
O=C(c1c(Cl)cccc1Cl)N1CCN(c2ccccn2)CC1 | -0.85 | 0.51 | -0.17 | 5 | 0 | 6 | nt | nt
CC(C)CC(C(=O)Nc1ccc2c(c1)OCCO2)N1C(=O)c2ccccc2C1=O (stereo not given) | -1.1 | 0.6 | 0.071 | 2 | -25 | -9 | nt | nt
Cc1onc(-c2ccccc2Cl)c1C(=O)Nc1cccc(-c2nc3ncccn3c2C)c1 | 2.9 | 3.3* | -2.3* | 6 | 8 | -19 | ? | -61
COc1ccc(-c2noc(CN(C)S(=O)(=O)c3ccccc3)n2)cc1OC | 0.68 | -0.51 | -0.36 | 4 | -14 | nt | nt | nt
COc1ccc(NC(=O)N(Cc2cc3cc(OC)ccc3[nH]c2=O)CC2CCCO2)cc1 (stereo not given) | -0.63 | 4* | -0.44 | 18 | -1 | 3 | ? | -74*
COc1ccc(S(=O)(=O)NCCOc2ccccc2)cc1OC | -0.53 | 2.3* | -0.27 | -3 | -3 | -2 | -11 | -22
O=[n+]1c2c(n([O-])c3c1CCCC3)CCCCC2 | -0.36 | 1.3 | 0.68 | -3 | -16 | 3 | nt | nt
Cc1ccc2[nH]c3c(NCc4ccco4)ncnc3c2c1 | -0.0066 | 8.5* | -1.5 | 14 | 40 | 30 | 13 | -38
CC(=O)/C=C(\C)NCCNc1c(F)c(F)c(CO)c(F)c1F | -1.1 | -0.037 | -0.76 | nt | 6 | -3 | nt | nt
